{"source": "paper PMC8994735", "about": "(Targeted Oncology, 2021)", "key": {"[1]": {"system": "East Asian patients with advanced nonhematologic malignancies", "test": "Dose-limiting toxicities and MTD/RP2D determination", "type": "in vivo, human", "method_in_brief": "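Standard 3 + 3 escalation with planned levels of 2 and 4 mg once daily and 20 and 30 mg once weekly, oral, in 28-day cycles; intermediate doses and expansion to 12 patients were permitted. DLTs were assessed in cycle 1 and covered grade ≥ 3 nonhematologic toxicity (with specified exceptions), defined hematologic events, and < 75% of planned doses given. Evaluable patients received ≥ 75% of planned doses (21 once daily, three once weekly).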"}, "[2]": {"test": "Plasma pharmacokinetics", "type": "in vivo, human", "conditions": "for AUC / Cmax / half-life / Tmax: human, oral; for Cmax: Mean Cmax"}, "[3]": {"system": "advanced nonhematologic malignancies", "test": "Antitumor activity: disease response by RECIST v1.1", "type": "in vivo, human", "method_in_brief": "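Oral dosing once daily (2, 3 or 4 mg) or once weekly (20 or 30 mg) in 28-day cycles. Treatment lasted up to 12 months or until progression, unacceptable toxicity or consent withdrawal. Response was assessed by RECIST v1.1 in the safety analysis set (patients receiving ≥ 1 dose). Analysis was descriptive, with no formal hypothesis testing.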"}, "[4]": {"system": "Western patients", "conditions": "cited from earlier work"}, "[5]": {"system": "patients from the United States / Western patients", "conditions": "cited from earlier work"}, "[6]": {"system": "nonhematologic malignancies/solid tumors, endometrial cancer", "conditions": "phase 2 study in endometrial cancer; single-agent 30 mg QW; cited from earlier work"}}, "note": "“Also recorded” adds a separate entry of the source. Read-outs that look alike come from different tables or passages of the source."}
{"compound": "CC(C)n1nc(-c2ccc3oc(N)nc3c2)c2c(N)ncnc21", "note": "[sapanisertib]", "values": [{"measurement": "DLT of grade 3 stomatitis", "setting": "[1]; 4 mg QD cohort", "result": 2, "unit": "n"}, {"measurement": "Dose-limiting toxicities (patients experiencing DLTs)", "setting": "[1]; 4 mg QD cohort, cycle 1", "result": "three"}, {"measurement": "DLTs", "setting": "[1]; 20 mg QW dose level", "result": "no patients experienced DLTs"}, {"measurement": "DLTs", "setting": "[1]; 30 mg QW dose level", "result": "no patients experienced DLTs"}, {"measurement": "Maximum tolerated dose (MTD)", "setting": "[1]; QD dosing, East Asian patients", "result": 3, "unit": "mg"}, {"measurement": "Recommended phase 2 dose (RP2D)", "setting": "[1]; QD dosing, East Asian patients", "result": 3, "unit": "mg"}, {"measurement": "Recommended phase 2 dose (RP2D)", "setting": "[1]; QW dosing, East Asian patients", "result": 30, "unit": "mg"}, {"measurement": "Accumulation in plasma", "setting": "[2]; QD or QW, any dose level", "result": "did not accumulate in plasma to any appreciable extent"}, {"measurement": "Dose dependence of plasma exposure (AUC and Cmax)", "setting": "[2]; across all doses", "result": "increased linearly across all doses; also recorded: generally linear, dose-dependent"}, {"measurement": "Time at which peak plasma concentrations were achieved post-dose", "setting": "[2]; cycle 1 day 1, single dose, both QD and QW arm", "result": "0.5 to 2.0", "unit": "h"}, {"measurement": "Geometric mean accumulation ratio of AUC168", "setting": "[2]; cycle 1 day 15, 20 mg QW", "result": 1.14}, {"measurement": "Geometric mean accumulation ratio of Cmax", "setting": "[2]; cycle 1 day 15, 20 mg QW", "result": 0.72}, {"measurement": "Geometric mean accumulation ratio of AUC168", "setting": "[2]; cycle 1 day 15, 30 mg QW", "result": 1.47}, {"measurement": "Geometric mean accumulation ratio of Cmax", "setting": "[2]; cycle 1 day 15, 30 mg QW", "result": 1.36}, {"measurement": "Time at which peak plasma concentrations were achieved post-dose", "setting": "[2]; cycle 1 day 15, QD arm", "result": "0.5 to 3.0", "unit": "h"}, {"measurement": "Time at which peak plasma concentrations were achieved post-dose", "setting": "[2]; cycle 1 day 15, QW arm", "result": "0.5 to 4.1", "unit": "h"}, {"measurement": "Geometric mean accumulation ratio of Cmax", "setting": "[2]; cycle 1 day 15, across all QD dose levels", "result": "0.93–1.30"}, {"measurement": "AUC", "setting": "[2]; plasma, Mean AUC24, cycle 1 day 15, QD dosing", "result": "237 to 366", "unit": "ng·h/mL"}, {"measurement": "AUC", "setting": "[2]; plasma, Mean AUC from 0–24 h (AUC24), cycle 1 day 1, across QD doses", "result": "138 to 315", "unit": "ng·h/mL"}, {"measurement": "Cmax", "setting": "[2]; plasma, cycle 1 day 1, across all QD doses", "result": "23.9 to 56.9", "unit": "ng/mL"}, {"measurement": "Cmax", "setting": "[2]; plasma, cycle 1 day 15, across all QD doses", "result": "33.4 to 57.2", "unit": "ng/mL"}, {"measurement": "half-life", "setting": "[2]; plasma, Mean plasma elimination half-life, cycle 1 day 1, across all QD doses", "result": "6 to 6.8", "unit": "h"}, {"measurement": "half-life", "setting": "[2]; plasma, Mean plasma elimination half-life, cycle 1 day 15, across all QD doses", "result": "5.24 to 9.2", "unit": "h"}, {"measurement": "Tmax", "setting": "[2]; plasma, Median Tmax, cycle 1 day 1, across all QD doses", "result": "0.5 to 1", "unit": "h"}, {"measurement": "Tmax", "setting": "[2]; plasma, Median Tmax, cycle 1 day 15, across all QD doses", "result": "1 to 1.5", "unit": "h"}, {"measurement": "half-life", "setting": "[2]; plasma, T1/2, overall, as summarised in the abstract", "result": "5.9 to 7.6", "unit": "h"}, {"measurement": "Tmax", "setting": "[2]; plasma, Tmax, across all doses in both arms", "result": "0.5 to 2.6", "unit": "h"}, {"measurement": "Cmax, mean (sd)", "setting": "[2]; plasma, cycle 1 day 15, QW dose escalation 20 mg, n 3", "result": 207.5, "unit": "ng/mL"}, {"measurement": "Best overall response of progressive disease", "setting": "[3]; QD arm", "result": 45, "unit": "%"}, {"measurement": "Clinical benefit rate (CR, PR, or SD of any duration)", "setting": "[3]; QD arm", "result": 45, "unit": "%"}, {"measurement": "Discontinuation due to progressive disease", "setting": "[3]; QD arm", "result": 64, "unit": "%"}, {"measurement": "Best overall response of progressive disease", "setting": "[3]; QW arm", "result": 33, "unit": "%"}, {"measurement": "Clinical benefit rate (CR, PR, or SD of any duration)", "setting": "[3]; QW arm", "result": 67, "unit": "%"}, {"measurement": "Discontinuation due to progressive disease", "setting": "[3]; QW arm", "result": 67, "unit": "%"}, {"measurement": "Patients with stable disease for ≥ 6 months", "setting": "[3]; all cohorts", "result": "Three"}, {"measurement": "Complete response (CR) or partial response (PR)", "setting": "[3]; either treatment arm", "result": "No patients"}, {"measurement": "Anti-tumor effect", "setting": "[3]; heavily pretreated patients, across dosing schedules", "result": "Moderate anti-tumor effects and a favorable safety profile were observed with sapanisertib in this heavily pretreated patient population"}, {"measurement": "RP2D in Western patients", "setting": "[4]; QD, Western patient populations", "result": 4, "unit": "mg"}, {"measurement": "Lowest RP2D in previous studies in Western patients", "setting": "[4]; QD", "result": 4, "unit": "mg"}, {"measurement": "Lowest RP2D in previous studies in Western patients", "setting": "[4]; QW", "result": 30, "unit": "mg"}, {"measurement": "Incidence of stomatitis", "setting": "[5]; 20 or 30 mg QW", "result": 10, "unit": "%"}, {"measurement": "Incidence of stomatitis", "setting": "[5]; sapanisertib 2–7 mg QD", "result": 35, "unit": "%"}, {"measurement": "Incidence of stomatitis", "setting": "[5]; sapanisertib 3 or 4 mg QD", "result": 18, "unit": "%"}, {"measurement": "Incidence of stomatitis", "setting": "[5]; sapanisertib 7–40 mg QW", "result": 30, "unit": "%"}, {"measurement": "Pre-defined futility threshold", "setting": "[6]", "result": "did not meet a pre-defined futility threshold"}]}
